Experimental data gathered from unrelated publications.
Target: Mitogen-activated protein kinase 14 (MAPK14, Homo sapiens, UniProt Q16539)

COc1ccc2[nH]c3c4[nH]c5ccc(OC)cc5c4c4c(c3c2c1)C(=O)NC4=O — remaining binding (binding, competition with immobilised ligand; 1 µM): 87%
C#Cc1cnc(Nc2ccnc(CO)c2)nc1Nc1ccccc1S(C)(=O)=NC#N (stereo not drawn) — remaining signal (cell-free assay; 1 µM): 91%
CN1CCN(C(=O)c2ccc(NC(=O)Nc3ccc(N(C)c4ccnc(Nc5ccc(CS(C)(=O)=O)cc5)n4)cc3)cc2)CC1 — remaining binding (binding, competition with immobilised ligand; 1 µM): 83%
N#Cc1ccc(NC(=O)Nc2ccccc2)cc1 — remaining binding (cell-free assay, competition with immobilised ligand; 25 µM): 79%
CCCCC(=O)Nc1ccc(-c2ccc3ncn(CCC)c(=O)c3c2)cn1 — remaining binding (binding, competition with immobilised ligand; 0.5 µM): 88%
CC#CC(=O)N1CCC[C@H]1c1nc(-c2ccc(C(=O)Nc3ccccn3)cc2)c2c(N)nccn12 — inhibition (enzyme activity, inhibitor; 1 µM): 0%
COc1ccc2oc(-c3ccc4nc(N)oc4c3)c/c(=N\c3ccccc3NC(=O)CCN)c2c1 — remaining binding (binding; 1 µM): 109%
C=CC(=O)N1CCC([C@@H]2CCNc3c(C(N)=O)c(-c4ccc(Oc5ccccc5)cc4)nn32)CC1 — inhibition (enzyme activity, inhibitor; 1 µM): 1%
C1=C/COCc2cc(ccc2OCCN2CCCC2)Nc2nccc(n2)-c2cccc(c2)COC/1 — remaining signal (cell-free assay; 0.1 µM): 89%
